Results published in ChEMBL document CHEMBL4402576, “Discovery and Development of Small-Molecule Inhibitors of Glycogen Synthase” (J Med Chem, 2020).
The source made the active and inactive calls. The calls are words filed in the database; no cut-off is given here.

How the values were obtained:
Saccharomyces cerevisiae [1] = test: Inhibition of recombinant His-tagged yeast GYS2P expressed in Escherichia coli BL21(DE3) cells assessed as enzyme activity at 300 uM using UDPG as substrate in presence of G-6-P by 14C-glucose incorporation assay relative to control; design: scale not given: the % may be the effect or the level left
Homo sapiens [2] = species on record: Homo sapiens; test: Inhibition of C-terminal 6His-tagged human GYS1 delta634S8,11N mutant assessed as enzyme activity at 300 uM using UDPG as substrate in presence of 0.4 mM G-6-P by 14C-glucose incorporation assay relative to control; design: scale not given: the % may be the effect or the level left
[3] = target: T1, Glycogen [starch] synthase, muscle (Homo sapiens) (UniProt P13807); test: Inhibition of C-terminal 6His-tagged wild type human GYS1 assessed as enzyme activity at 300 uM using UDPG as substrate in presence of 1 mM G-6-P by 14C-glucose incorporation assay relative to control; design: scale not given: the % may be the effect or the level left
T1 sequence (whole entry): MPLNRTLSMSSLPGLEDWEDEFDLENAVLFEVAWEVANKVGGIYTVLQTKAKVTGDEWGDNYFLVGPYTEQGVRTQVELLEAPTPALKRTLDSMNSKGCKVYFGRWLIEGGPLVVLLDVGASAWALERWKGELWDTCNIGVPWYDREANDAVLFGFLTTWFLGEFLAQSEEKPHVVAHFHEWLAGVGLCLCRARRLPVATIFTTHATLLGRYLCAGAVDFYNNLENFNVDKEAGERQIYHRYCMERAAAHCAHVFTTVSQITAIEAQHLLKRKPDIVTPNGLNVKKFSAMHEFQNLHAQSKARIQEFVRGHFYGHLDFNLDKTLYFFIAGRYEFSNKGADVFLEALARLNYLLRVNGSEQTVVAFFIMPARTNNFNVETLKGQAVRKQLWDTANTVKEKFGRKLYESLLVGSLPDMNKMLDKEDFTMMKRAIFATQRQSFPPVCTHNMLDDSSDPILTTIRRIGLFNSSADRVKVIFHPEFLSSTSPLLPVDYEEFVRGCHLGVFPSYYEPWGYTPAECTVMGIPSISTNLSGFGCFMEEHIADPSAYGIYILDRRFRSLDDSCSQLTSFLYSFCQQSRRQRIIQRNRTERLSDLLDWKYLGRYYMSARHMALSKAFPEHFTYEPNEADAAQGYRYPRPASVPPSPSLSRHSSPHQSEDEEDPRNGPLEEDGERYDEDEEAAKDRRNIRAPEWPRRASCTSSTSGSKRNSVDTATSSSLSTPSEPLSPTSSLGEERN

[4] = target: T2, Glycogen [starch] synthase, muscle (Homo sapiens, UniProt P13807); test: Inhibition of C-terminal 6His-tagged wild type human GYS1 using UDPG as substrate in presence of 1 mM G-6-P by 14C-glucose incorporation assay
T2 sequence (P13807 whole entry): T1 sequence (whole entry)
Method in brief: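 Full-length wild-type hGYS1 with C-terminal 6×His tag in place of the intein-chitin binding domain, Ni-NTA purified. Glucose transfer from UDP-[14C]glucose into glycogen with 0.2 mM UDPG and 1 mM G6P. Controls contained 2% (v/v) DMSO. IC50 was fitted by four-parameter logistic. Values are mean ± SEM of at least three independent experiments in duplicate.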

[5] = target: T1, Glycogen [starch] synthase, muscle (Homo sapiens); test: Inhibition of C-terminal 6His-tagged wild type human GYS1 assessed as enzyme activity at 20 uM using UDPG as substrate in presence of 1 mM G-6-P by 14C-glucose incorporation assay relative to control; design: scale not given: the % may be the effect or the level left
Saccharomyces cerevisiae [6] = test: Inhibition of recombinant His-tagged yeast GYS2P expressed in Escherichia coli BL21(DE3) cells assessed as enzyme activity at 20 uM using UDPG as substrate in presence of G-6-P by 14C-glucose incorporation assay relative to control; design: scale not given: the % may be the effect or the level left
Homo sapiens [7] = species on record: Homo sapiens; test: Inhibition of C-terminal 6His-tagged human GYS1 delta634S8,11N mutant assessed as enzyme activity at 20 uM using UDPG as substrate in presence of 0.4 mM G-6-P by 14C-glucose incorporation assay relative to control; design: scale not given: the % may be the effect or the level left
[8] = target: T1, Glycogen [starch] synthase, muscle (Homo sapiens); test: Inhibition of glycogen synthase in human HEK293 cell lysates overexpressing mouse PTG at 100 uM using 0.2 mM UDPG as substrate in presence of 1 mM G-6-P by 14C-glucose incorporation assay relative to control; format: subcellular; conditions: Lysate
Method in brief: (§1)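 Lysates came from HEK293 cells stably expressing PTG (5.5 mM glucose αMEM, 10% FBS, hygromycin) or from Rat-1 cells (25 mM glucose DMEM, 10% FBS), grown 3–4 days to confluency. Cells were lysed by freezing, scraping and sonication in Tris/EDTA/EGTA/NaF buffer with protease inhibitors and Triton. Assays used 0.15 mg/mL (HEK293-PTG) or 0.75 mg/mL (Rat-1) lysate in 50 mM Tris-HCl pH 7.8 with 6.7 mg/ml glycogen and 2% DMSO. Read-out was [14C]glucose incorporation relative to DMSO control, in triplicate.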

[9] = target: T3, Glycogen [starch] synthase, muscle (Rattus norvegicus) (UniProt A2RRU1); test: Inhibition of glycogen synthase in rat-1 fibroblast cell lysates at 100 uM using 0.2 mM UDPG as substrate in presence of 1 mM G-6-P by 14C-glucose incorporation assay relative to control; format: subcellular; conditions: Lysate; method in brief: as §1
T3 sequence (whole entry): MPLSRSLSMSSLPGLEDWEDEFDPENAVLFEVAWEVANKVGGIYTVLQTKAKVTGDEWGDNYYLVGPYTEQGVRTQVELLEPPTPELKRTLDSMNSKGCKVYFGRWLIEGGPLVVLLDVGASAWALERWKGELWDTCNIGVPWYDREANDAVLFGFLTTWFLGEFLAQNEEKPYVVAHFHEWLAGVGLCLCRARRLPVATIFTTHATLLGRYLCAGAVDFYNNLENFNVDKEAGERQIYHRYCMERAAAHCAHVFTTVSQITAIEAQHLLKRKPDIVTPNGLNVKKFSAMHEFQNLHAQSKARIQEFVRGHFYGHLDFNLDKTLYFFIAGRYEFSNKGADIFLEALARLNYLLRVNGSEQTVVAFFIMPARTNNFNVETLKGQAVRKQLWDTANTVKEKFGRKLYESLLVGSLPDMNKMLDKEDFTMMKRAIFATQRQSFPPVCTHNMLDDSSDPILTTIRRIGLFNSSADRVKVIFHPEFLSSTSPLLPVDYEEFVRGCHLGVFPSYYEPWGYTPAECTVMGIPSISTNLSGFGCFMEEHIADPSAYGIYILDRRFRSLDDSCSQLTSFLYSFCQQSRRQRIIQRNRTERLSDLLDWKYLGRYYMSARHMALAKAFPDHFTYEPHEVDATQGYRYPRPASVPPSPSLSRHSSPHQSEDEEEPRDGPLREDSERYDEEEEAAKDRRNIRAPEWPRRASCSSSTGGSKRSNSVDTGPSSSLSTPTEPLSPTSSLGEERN

[10] = Competitive inhibition of recombinant His-tagged yeast GYS2P expressed in Escherichia coli BL21(DE3) cells using UDPG as substrate in presence of G-6-P by 14C-glucose incorporation based Michaelis-Menton plot analysis; design: species or system Saccharomyces cerevisiae
Method in brief: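 Ni-NTA then Q-Sepharose purified enzyme (5 μg/ml) assayed by radiolabelled glucose transfer from UDPG into glycogen. UDPG varied 0.2–8 mM with 7.2 mM G6P, covaried against fixed inhibitor levels, 2% (v/v) DMSO throughout. Data fitted to competitive, non-competitive and uncompetitive models, chosen by goodness-of-fit and residuals. Ki given as mean ± SEM of three independent experiments in duplicate.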

[11] = target: T1, Glycogen [starch] synthase, muscle (Homo sapiens); test: Inhibition of glycogen synthase in human HEK293 cell lysates overexpressing mouse PTG at 100 uM using 0.2 mM UDPG as substrate in presence of 1 mM G-6-P by 14C-glucose incorporation assay; format: subcellular; conditions: Lysate; method in brief: as §1
[12] = target: T3, Glycogen [starch] synthase, muscle (Rattus norvegicus); test: Inhibition of glycogen synthase in rat-1 fibroblast cell lysates at 100 uM using 0.2 mM UDPG as substrate in presence of 1 mM G-6-P by 14C-glucose incorporation assay; format: subcellular; conditions: Lysate; method in brief: as §1

SMILES	Activity (Saccharomyces cerevisiae [1])	Activity (Homo sapiens [2])	Activity [3]	IC50 [4]	Activity [5]	Activity (Saccharomyces cerevisiae [6])	Activity (Homo sapiens [7])	further results
Oc1ccc(-c2c(-c3ccccc3)ncn2CCc2c[nH]cn2)cc1	66.6%	56.6%	93.4%					
Oc1ccc(-c2n[nH]cc2-c2ccc(Cl)c(Cl)c2)c(O)c1O				19.5 µM	52.5%			
Cc1[nH]nc(-c2ccc(O)c(O)c2O)c1-c1ccc(F)cc1					94%	> 95%	89%	
COc1ccc(-c2ccc(CCC(=O)O)n2-c2ccc(O)cc2)cc1	34.5%	50.6%	84%					
Cc1ccc(-c2ccccc2)n1-c1ccc(O)cc1	79.7%	84.3%	> 95%					
Oc1ccc(-c2c(-c3ccccc3)ncn2CCCn2ccnc2)cc1	94.8%	> 95%	> 95%					
Cc1[nH]nc(-c2ccc(O)c(O)c2O)c1-c1ccc(Cl)c(Cl)c1					84.7%	> 95%	81.7%	
Oc1ccc(-c2n[nH]c(C(F)(F)F)c2-c2ccccc2)c(O)c1O				16.4 µM	47.2%	51.8%	5.68%	
Oc1ccc(-c2n[nH]c(C(F)(F)F)c2-c2ccc(F)cc2)c(O)c1O				14.1 µM	47.8%	45.7%	11.7%	inhibition [8]: > 30%; inhibition [9]: > 30%
O=[N+]([O-])c1ccc(-c2c(-c3ccc(O)c(O)c3O)n[nH]c2C(F)(F)F)cc1				6.54 µM	1.43%	18.8%	10.5%	inhibition [8]: > 30%; inhibition [9]: > 30%
Oc1ccc(-c2n[nH]c(C(F)(F)F)c2-c2ccc(Cl)cc2)c(O)c1O				19.8 µM	47.5%	51.5%	11.8%	inhibition [8]: > 30%; inhibition [9]: > 30%
Oc1ccc(-c2n[nH]c(C(F)(F)F)c2-c2ccc(Cl)c(Cl)c2)c(O)c1O				13.7 µM	12.2%	47.4%	5.28%	
Oc1ccc(-c2c(-c3cc(F)c(O)cc3O)n[nH]c2C(F)(F)F)cc1				72.4 µM	78.4%	65.2%	74.2%	
COC(=O)c1ccc(-c2c(-c3ccc(O)c(O)c3O)n[nH]c2C)cc1					80.1%	90.6%	> 95%	
NC(=O)c1ccc(-n2c(CCC(=O)O)ccc2-c2ccccc2)cc1	49.3%	40.6%	78.7%					
Oc1ccc(-c2n[nH]c(C(F)(F)F)c2-c2ccc(OC(F)(F)F)cc2)c(O)c1O					81.4%	91.6%	40.3%	
O=c1ccn([C@@H]2O[C@H](COP(=O)(O)OP(=O)(O)O)[C@@H](O)[C@H]2O)c(=O)[nH]1 [URIDINE_DIPHOSPHATE]								Ki [10]: 350 µM
Oc1ccc(-c2n[nH]c(C(F)(F)F)c2-c2ccc(Cl)cc2)c(O)c1					> 95%	> 95%	87.9%	
Cc1[nH]nc(-c2ccc(O)c(O)c2O)c1-c1ccc(Cl)cc1	3.52%	6.47%	4.34%	52.9 µM	91.8%	> 95%	> 95%	
N#Cc1ccc(-c2c(-c3ccc(O)c(O)c3O)n[nH]c2C(F)(F)F)cc1				10.1 µM	42%	51.2%	8.14%	
O=C(O)CCc1ccc(-c2ccccc2)n1-c1ccc(O)cc1	40.1%	40.1%	58.9%	384 µM				inhibition [11]: inactive; inhibition [12]: inactive
Oc1ccc(-c2n[nH]cc2-c2ccccc2)c(O)c1O					84.7%	> 95%	25.2%	
CN1CCCC1CCn1cnc(-c2ccccc2)c1-c1ccncc1 (stereo unspecified)	> 95%	93.3%	> 95%					
c1ccc(-c2ncn(CCc3c[nH]cn3)c2-c2ccncc2)cc1	72.7%	94.4%	> 95%					
O=[N+]([O-])c1ccc(-c2c[nH]nc2-c2ccc(O)c(O)c2O)cc1				34 µM	66.8%	78.4%	85%	
Oc1ccc(-n2c(-c3ccccc3)ccc2-c2ccccc2)cc1	86%	> 95%	> 95%					
O=[N+]([O-])c1ccc(-c2c(-c3ccc(O)cc3O)n[nH]c2C(F)(F)F)cc1					89.2%	82.3%	92.7%	
O=C(O)CCc1ccc(-c2ccccc2)n1-c1ccc(F)cc1	84.7%	72.1%	87.5%					
Oc1ccc(-c2c[nH]nc2-c2ccc(O)c(O)c2O)cc1				9.82 µM	22.6%	6.21%	23%	
